# Source: the array DNA melting data of Ke et al. (doi:10.1101/2024.01.08.574731)
# Tests used:
# [1] = melting temperature; fluorescence melt of hairpins on a sequencing array, two-state fit, raised by 9.35 °C to match UV melts; conditions: sodium 0.088 M
# Summary of the method: (§1)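 Hairpins were imaged by Cy3 fluorescence on a sequenced MiSeq flow cell with annealed Cy3 and quencher oligos, in 50 mM Na-HEPES pH 8.0, 25 mM NaCl, in 2.5 °C steps up to 60 °C. Bootstrapped two-state fits of normalised signals gave melting temperature and folding enthalpy. Four replicates were combined by inverse variance, and fitted temperatures were raised by 9.35 °C to match UV melts.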
# [2] = folding enthalpy; higher = less favourable; fluorescence melt of hairpins on a sequencing array, two-state fit; conditions: sodium 0.088 M
# Summary of the method: as §1
Sequence,Tm [1] [°C],folding enthalpy [2] [kcal/mol]
GAAACAGGAAACTGTTCC (.(((((....))))).),35.3,-14.9
GAAACCCGAAAGGGATTC (((.(((....))).))),49.3,-23.6
GAAACCGAAAGGTACTTC ((((((....)))..))),34.6,-17.8
GAAACCGAAAGGTATTTC ((((((....)))..))),26.6,-12.4
GAAACCGAAAGGTCCTTC ((((((....)))..))),30.7,-14.6
GAAACGACGAAAGTCTTC (((..(((....)))))),29.5,-9.41
GAAACGCCGAAAGGCTTC (((..(((....)))))),23.1,-7.92
GAAACGCGAAAGCGTTC (((.(((....)))))),50.6,-8.94
GAAACGGGAAACCATTTC ((((.((....)).)))),28.8,-21.5
GAAACGGGAAACCGTTTC (((((((....))))))),60.3,-50.9
GAAAGACCGAAAGGTTTC (((..(((....)))))),28.8,-11.5
GAAAGACGAAAGTCATTC (((.(((....))).))),38.2,-21.1
GAAAGACGAAAGTCTTC (((.(((....)))))),44.3,-12.6
GAAAGCGAAAGCTAATTC ((((((....)))..))),28.8,-8.31
GAAAGCGAAAGCTCTTTC ((((((....)))..))),38.2,-16.7
GAAAGCGAAAGCTTTTTC ((((((....)))..))),49,-14.2
GAAAGCGGAAACGCTCTC ((.((((....)))).)),35,-12.3
GAAAGGCCGAAAGGCTTC (((..(((....)))))),28.5,-8.26
GAAAGGCGAAAGCCGTTC (((.(((....))).))),46.7,-11.9
GAAAGGGAAACCTTTC ((((((....)))))),47,-30
GAAAGGGGAAACCCTTTC (((((((....))))))),54.8,-47
GAAAGTGAAAACTTTC ((((((....)))))),47.7,-27.2
GAAAGTGGAAACACTTTC (((((((....))))))),56.8,-36.1

Sequence,Tm [1] [°C],folding enthalpy [2] [kcal/mol]
GAAAGTGGAAACATTTTC ((((.((....)).)))),32.1,-27.4
GAAATACGAAAGTAATTC (((.(((....))).))),32.9,-15
GAAATACGAAAGTATTC (((.(((....)))))),38.9,-12.8
GAAATAGAAATATTTC ((((((....)))))),32.7,-21.9
GAAATCCCGAAAGGGTTC (((..(((....)))))),26.2,-9.79
GAAATCCGAAAGGATTC (((.(((....)))))),46.4,-11.2
GAAATCGGAAACGATCTC ((.((((....)))).)),29.3,-17.4
GAACAACGAAAGTTATTC (((.(((....))).))),30.1,-18.4
GAACAACGAAAGTTTTC (((.(((....)))))),28.2,-11.8
GAACAAGGAAACCTGTTC (((((.(....).))))),37.3,-25.7
GAACACACGAAAGTGTTC (((..(((....)))))),46.2,-20.5
GAACACGAAAGTGAGTTC ((((((....)))..))),35.7,-16.4
GAACACGAAAGTGGGTTC ((((((....)))..))),37.1,-16.4
GAACACGAAAGTGGTTTC ((((((....)))..))),35.5,-14
GAACACGAAAGTGTTC ((((((....)))))),69,-30.9
GAACACGAAAGTGTTTC ((((((....))).))),52.9,-12.4
GAACAGCGAAAGCTATTC (((.(((....))).))),34.7,-15.6
GAACATGGAAACACGTTC ((((.((....)).)))),33,-27.5
GAACATGGAAACATGTCC (.(((((....))))).),35.8,-15.4
GAACATGGAAACATGTTC (((((((....))))))),56.2,-43.3
GAACCAGAAATGGTTC ((((((....)))))),54.2,-33.6
GAACCAGGAAACTGGTTC (((((((....))))))),62,-45.1
GAACCCGAAAGGGATTTC ((((((....)))..))),29.5,-11.1
